# How the values were obtained:
# Mus musculus [1] = assay: In vivo antimalarial activity against Plasmodium berghei NK173 in mice (Mus musculus) by intraperitoneal route at a concentration of 35.5 uM/kg at day 4; format: functional
# Outline: (§1)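 Female CD1 mice (18-20 g) were infected with P. berghei NK 173 at (1-5) × 10^6 parasitized red cells, following the Peters test. Groups held 5-10 mice. Drug was given intraperitoneally at 35.5 µmol·kg⁻¹. Survival was followed to 20 days postinfection.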
# Plasmodium falciparum [2] = assay: In vitro inhibitory concentration against chloroquine-resistant Plasmodium falciparum FcB1; format: functional, organism-based
# Outline: (§2)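 [3H]hypoxanthine uptake assay on chloroquine-resistant P. falciparum FcB1 (Colombia) and W2 (Indochina) in continuous human erythrocyte culture. Ring-stage synchronized parasites at 0.5% parasitemia and 1% final hematocrit received serially diluted drug, with methanol or DMSO at no more than 0.1% final. Plates ran 42 h at 37 °C in a candle jar, then freeze-thaw, harvest and scintillation counting. IC50 came from nonlinear regression of log dose-response, from at least three experiments.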
# Plasmodium falciparum [3] = assay: In vitro inhibitory concentration against chloroquine-resistant Plasmodium falciparum W2; format: functional, organism-based; outline: as §2
# Mus musculus [4] = assay: In vivo effective dose was evaluated against Plasmodium berghei N by subcutaneous administration in mice (Mus musculus); format: functional; conditions: sc
# Outline: (§3)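 P. berghei N infection in mice, with drug given subcutaneously or orally, per the Peters protocol. Parasitemia was read on day 4 and expressed as percent reduction at 10 mg/kg. ED50 and ED90 in mg/kg were derived from the same test.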
# Mus musculus [5] = assay: In vivo effective dose was evaluated against Plasmodium berghei N by peroral administration in mice (Mus musculus); format: functional; conditions: po; outline: as §3
# Mus musculus [6] = assay: Compound was evaluated for percentage reduction of parasitaemia at day 4 at a concentration of 10 mg/kg by peroral administration; format: functional; conditions: route oral; outline: as §3
# Mus musculus [7] = assay: In vivo effective dose evaluated against Plasmodium berghei N by peroral administration in mice (Mus musculus); format: functional; conditions: po; outline: as §3
# Mus musculus [8] = assay: In vivo effective dose evaluated against Plasmodium berghei N by subcutaneous administration in mice (Mus musculus); format: functional; conditions: sc; outline: as §3
# Mus musculus [9] = assay: Percentage reduction of parasitaemia at day 4 at a concentration of 10 mg/kg by subcutaneous administration; format: functional; outline: as §3
# Mus musculus [10] = assay: In vivo antimalarial activity against Plasmodium berghei NK 173 in mice (Mus musculus) by intraperitoneal route at a concentration of 35.5 uM/kg at day 12; format: functional; outline: as §1
# Mus musculus [11] = assay: In vivo effective dose was evaluated against Plasmodium berghei N by sub cutaneous administration in mice (Mus musculus); format: functional; outline: as §3
# Mus musculus [12] = assay: In vivo antimalarial activity against Plasmodium berghei NK173 in mice (Mus musculus) by intraperitoneal route at a concentration of 35.5 uM/kg at day 11; format: functional; outline: as §1
# [13] = Solubility in iv formulation was determined after incubation at 25 degree C
# [14] = Solubility in oral formulation was determined after incubation at 25 degree C; format: physicochemical
# [15] = Plasma clearance following 10 mg/kg intravenous or 50 mg/kg oral dosing in rats; format: ADME, organism-based; conditions: rat, read-out: Activity
# Outline: (§4)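 Male Sprague-Dawley rats (280-320 g) were cannulated the day before, then fasted with free access to water, n = 2 per route. The iv dose was nominally 10 mg/kg, about 3 mg/mL in 10% ethanol/15 mM citrate-buffered 0.1 M Captisol, pH 3, infused over 5 min. The oral dose was nominally 50 mg/kg, given by gavage as a suspension in 0.5% HPMC, 0.5% benzyl alcohol and 0.4% Tween 80 in 0.9% NaCl. Carotid blood was sampled over 8 h, and plasma was quantified by HPLC/MS.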
# [16] = Oral bioavailability in rat (dose 10 mg/kg i.v. and 50 mg/kg p.o.); format: ADME, organism-based; conditions: in vivo; outline: as §4
# [17] = Solubility in PBS AT pH 7.4 was determined after incubation at 25 degree C; format: physicochemical
# [18] = Volume of distribution following 10 mg/kg intravenous or 50 mg/kg oral dosing in rats was determined; format: ADME, organism-based; conditions: rat, in vivo; read-out: Activity; outline: as §4
# Mus musculus [19] = assay: In vivo antimalarial activity against Plasmodium berghei NK 173 in mice (Mus musculus) by intraperitoneal route at a concentration of 35.5 uM/kg at day 10; format: functional; outline: as §1
# Mus musculus [20] = assay: In vivo antimalarial activity against Plasmodium berghei NK 173 in mice (Mus musculus) by intraperitoneal route at a concentration of 35.5 uM/kg at day 5; format: functional; outline: as §1
# [21] = Log D value between octanol and PBS at pH7.4; format: physicochemical; conditions: pH 7.4
# [22] = pKa value was determined; format: physicochemical
# [23] = Partition coefficient between octanol and water (logP); format: physicochemical
smiles,measurement,setting,value
"C[C@@H]1CC[C@H]2C(COCCO)=C(C(F)(F)F)O[C@@H]3OC4(C)CC[C@@H]1[C@]32OO4 (single isomer, unassigned)",Parasitemia,Mus musculus [1],2%
same,IC50,Plasmodium falciparum [2],2.4 nM
"CNCC1=C(C(F)(F)F)O[C@@H]2OC3(C)CC[C@H]4[C@H](C)CC[C@@H]1[C@@]24OO3 (single isomer, unassigned)",IC50,Plasmodium falciparum [2],9.2 nM
"C=CCOCC1=C(C(F)(F)F)O[C@@H]2OC3(C)CC[C@H]4[C@H](C)CC[C@@H]1[C@@]24OO3 (single isomer, unassigned)",IC50,Plasmodium falciparum [2],6 nM
"C[C@@H]1CC[C@H]2C(COCc3ccccc3)=C(C(F)(F)F)O[C@@H]3OC4(C)CC[C@@H]1[C@]32OO4 (single isomer, unassigned)",IC50,Plasmodium falciparum [3],20 nM
"C[C@@H]1CC[C@H]2C(CO)=C(C(F)(F)F)O[C@@H]3OC4(C)CCC1[C@]32OO4 (single isomer, unassigned)",Parasitemia,Mus musculus [1],40%
same,IC50,Plasmodium falciparum [2],7.5 nM
"CC1=CO[C@@H]2OC3(C)CC[C@H]4[C@H](C)CC[C@@H]1[C@@]24OO3 (single isomer, unassigned) [ANHYDRODIHYDROARTEMISININ]",Parasitemia,Mus musculus [1],18%
same,IC50,Plasmodium falciparum [2],20 nM
"C[C@@H]1CC[C@H]2C(CNS(C)(=O)=O)=C(C(F)(F)F)O[C@@H]3OC4(C)CC[C@@H]1[C@]32OO4 (single isomer, unassigned)",IC50,Plasmodium falciparum [2],20 nM
"COC(=O)C(C(=O)OC)C1=C(C(F)(F)F)O[C@@H]2OC3(C)CCC4[C@H](C)CC[C@@H]1[C@]42OO3 (single isomer, unassigned)",IC50,Plasmodium falciparum [3],> 1000 nM
"C[C@@H]1CC[C@H]2C(CN3CCOCC3)=C(C(F)(F)F)O[C@@H]3OC4(C)CCC1[C@]32OO4 (single isomer, unassigned)",ED50,Mus musculus [4],< 10 mg/kg
same,Parasitemia,Mus musculus [1],18%
same,ED90,Mus musculus [5],< 10 mg/kg
same,Reduction,Mus musculus [6],93.3%
same,ED50,Mus musculus [7],< 10 mg/kg
same,ED90,Mus musculus [8],< 10 mg/kg
same,Reduction,Mus musculus [9],98.1%
same,IC50,Plasmodium falciparum [2],3.1 nM
same,Parasitemia,Mus musculus [10],45%
"CC(=O)OCC1=C(C(F)(F)F)O[C@@H]2OC3(C)CC[C@H]4[C@H](C)CC[C@@H]1[C@@]24OO3 (single isomer, unassigned)",IC50,Plasmodium falciparum [2],1.7 nM
"C[C@@H]1CC[C@H]2C(CN)=C(C(F)(F)F)O[C@@H]3OC4(C)CC[C@@H]1[C@]32OO4 (single isomer, unassigned)",Parasitemia,Mus musculus [1],0.7%
same,IC50,Plasmodium falciparum [2],4.4 nM
C[C@H]1[C@H](OC(=O)CCC(=O)O)O[C@@H]2O[C@@]3(C)CC[C@H]4[C@H](C)CC[C@@H]1[C@@]24OO3 [ARTESUNATE],ED90,Mus musculus [5],15.3 mg/kg
same,ED50,Mus musculus [7],5.4 mg/kg
same,ED90,Mus musculus [8],10.5 mg/kg
same,ED50,Mus musculus [11],2.8 mg/kg
same,Reduction,Mus musculus [9],90%
"C[C@@H]1CC[C@H]2C(COCC(O)CO)=C(C(F)(F)F)O[C@@H]3OC4(C)CCC1[C@]32OO4 (single isomer, unassigned)",IC50,Plasmodium falciparum [2],3.7 nM
CO[C@H]1O[C@@H]2O[C@@]3(C)CC[C@H]4[C@H](C)CC[C@@H]([C@H]1C)[C@@]24OO3 [ARTEMETHER],Parasitemia,Mus musculus [12],32%
same,solubility,[13],4700 µg/mL
same,solubility,[14],256 µg/mL
same,Parasitemia,Mus musculus [1],0%
same,clearance,[15],114 mL/min/kg
same,bioavailability,[16],1.4%
same,solubility,[17],63.4 µg/mL
same,Vd,[18],8.4 L/kg
same,IC50,Plasmodium falciparum [2],3.5 nM
C[C@@H]1CC[C@H]2C(CC(C(=O)O)C(=O)O)=C(C(F)(F)F)O[C@@H]3O[C@]4(C)CC[C@@H]1[C@]32OO4,IC50,Plasmodium falciparum [3],> 1000 nM
"Cc1ccc(S(=O)(=O)NCC2=C(C(F)(F)F)O[C@@H]3OC4(C)CC[C@H]5[C@H](C)CC[C@@H]2[C@@]35OO4)cc1 (single isomer, unassigned)",IC50,Plasmodium falciparum [2],19.1 nM
"COCCOCC1=C(C(F)(F)F)O[C@@H]2OC3(C)CC[C@H]4[C@H](C)CC[C@@H]1[C@@]24OO3 (single isomer, unassigned)",Parasitemia,Mus musculus [1],6%
same,IC50,Plasmodium falciparum [2],2.7 nM
C[C@@H]1CC[C@H]2C(CNCCN)=C(C(F)(F)F)O[C@@H]3O[C@]4(C)CCC1[C@]32OO4 (stereo partly drawn),Parasitemia,Mus musculus [1],0%
same,Parasitemia,Mus musculus [19],25%
same,IC50,Plasmodium falciparum [2],1.2 nM
CCNCC1=C(C(F)(F)F)O[C@@H]2O[C@]3(C)CCC4[C@H](C)CC[C@@H]1[C@]42OO3 (stereo partly drawn),Parasitemia,Mus musculus [12],66%
same,ED90,Mus musculus [5],< 10 mg/kg
same,Reduction,Mus musculus [6],96%
same,ED50,Mus musculus [7],< 10 mg/kg
same,ED90,Mus musculus [8],< 10 mg/kg
same,IC50,Plasmodium falciparum [3],13.4 nM
same,ED50,Mus musculus [11],< 10 mg/kg
same,Reduction,Mus musculus [9],98.1%
same,Parasitemia,Mus musculus [20],5%
"CC1=C(C(F)(F)F)O[C@@H]2OC3(C)CC[C@H]4[C@H](C)CC[C@@H]1[C@@]24OO3 (single isomer, unassigned)",Parasitemia,Mus musculus [12],34%
same,Parasitemia,Mus musculus [1],0%
same,IC50,Plasmodium falciparum [2],6 nM
"C[C@@H]1CC[C@H]2C(CN3CCN(CCO)CC3)=C(C(F)(F)F)O[C@@H]3OC4(C)CC[C@@H]1[C@]32OO4 (single isomer, unassigned)",logD,[21],3.46
same,Parasitemia,Mus musculus [12],37%
same,solubility,[13],> 3000 µg/mL
same,solubility,[14],676 µg/mL
same,clearance,[15],149 mL/min/kg
same,bioavailability,[16],34.6%
same,ED90,Mus musculus [5],< 10 mg/kg
same,Reduction,Mus musculus [6],100%
same,solubility,[17],234 µg/mL
same,pKa,[22],6.59
same,ED50,Mus musculus [7],< 10 mg/kg
same,ED90,Mus musculus [8],< 10 mg/kg
same,logP,[23],3.52
same,IC50,Plasmodium falciparum [3],15.2 nM
same,ED50,Mus musculus [11],< 10 mg/kg
same,Vd,[18],11.8 L/kg
same,Reduction,Mus musculus [9],100%
same,Parasitemia,Mus musculus [20],0.5%
"C[C@@H]1CC[C@H]2C(CN=[N+]=[N-])=C(C(F)(F)F)O[C@@H]3OC4(C)CC[C@@H]1[C@]32OO4 (single isomer, unassigned)",IC50,Plasmodium falciparum [2],10 nM
"CCOCC1=C(C(F)(F)F)O[C@@H]2OC3(C)CC[C@H]4[C@H](C)CC[C@@H]1[C@@]24OO3 (single isomer, unassigned)",Parasitemia,Mus musculus [12],30%
same,Parasitemia,Mus musculus [1],0.4%
same,Reduction,Mus musculus [6],15.6%
same,ED90,Mus musculus [8],< 10 mg/kg
same,IC50,Plasmodium falciparum [3],25 nM
same,ED50,Mus musculus [11],< 10 mg/kg
same,Reduction,Mus musculus [9],100%

# From ChEMBL document CHEMBL1149097, “Orally active antimalarials: hydrolytically stable derivatives of 10-trifluoromethyl anhydrodihydroartemisinin” (J Med Chem, 2004)
